According to ChEMBL document CHEMBL4689842, “EUbOPEN Chemogenomics Library wave 1” (2021):

System: HEK-293T
Assay: Multiplex assay against HEK293T;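 as to Population Tubulin-Different-Phenotype (%): share of the cells with healthy nuclei that show this phenotype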
Type: toxicity, cell-based
Details: human
In short: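 Compound was added to live cells that had been stained at seeding with Hoechst33342, BioTracker Green Microtubule Cytoskeleton Dye, MitoTracker Red and Annexin V Alexa Fluor 680, and imaging followed on a CQ1 microscope at 37°C and 5% CO2. CellPathfinder machine-learning gating divided cells into Hoechst high-intensity objects or normal cells, normal cells into healthy, pyknosed or fragmented nuclei, and pyknosed cells into mitotic or apoptotic. Tubulin, mitochondrial-mass and membrane-permeability phenotypes are per cents of healthy-nucleus cells.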

[1] = 12 h, 1 µM, compound concentration 1 uM, replicate 1
[2] = 12 h, 1 µM, compound concentration 1 uM, replicate 2
[3] = 12 h, 10 µM, compound concentration 10 uM, replicate 1
[4] = 12 h, 10 µM, compound concentration 10 uM, replicate 2
[5] = 24 h, 1 µM, compound concentration 1 uM, replicate 1
[6] = 24 h, 1 µM, compound concentration 1 uM, replicate 2
[7] = 24 h, 10 µM, compound concentration 10 uM, replicate 1
[8] = 24 h, 10 µM, compound concentration 10 uM, replicate 2
[9] = 48 h, 1 µM, compound concentration 1 uM, replicate 1
[10] = 48 h, 1 µM, compound concentration 1 uM, replicate 2
[11] = 48 h, 10 µM, compound concentration 10 uM, replicate 1
[12] = 48 h, 10 µM, compound concentration 10 uM, replicate 2

SMILES: Cc1[nH]c(/C=C2\C(=O)Nc3ccc(S(=O)(=O)N(C)c4cccc(Cl)c4)cc32)c(C)c1C(=O)N1CCN(C)CC1
- Population Apoptotic (%) [1]: 60%
- Population Fragmented Nuclei (%) [1]: 7%
- Population Healthy Nuclei (%) [1]: 47%
- Population Hoechst High Intensity Objects (%) [1]: 16%
- Population Membrane Permeable-Phenotype (%) [1]: 7%
- Population Mitochondria Different-Phenotype (%) [1]: 93%
- Population Mitotic Cells (%) [1]: 39%
- Population Normal (%) [1]: 83%
- Population Pyknosed Nuclei (%) [1]: 44%
- Population Tubulin-Different-Phenotype (%) [1]: 91%
- Total Cell Count [1]: 198
- Population Apoptotic (%) [2]: 23%
- Population Fragmented Nuclei (%) [2]: 6%
- Population Healthy Nuclei (%) [2]: 46%
- Population Hoechst High Intensity Objects (%) [2]: 4%
- Population Membrane Permeable-Phenotype (%) [2]: 18%
- Population Mitochondria Different-Phenotype (%) [2]: 52%
- Population Mitotic Cells (%) [2]: 76%
- Population Normal (%) [2]: 95%
- Population Pyknosed Nuclei (%) [2]: 47%
- Population Tubulin-Different-Phenotype (%) [2]: 71%
- Total Cell Count [2]: 243
- Population Apoptotic (%) [3]: 67%
- Population Fragmented Nuclei (%) [3]: 12%
- Population Healthy Nuclei (%) [3]: 29%
- Population Hoechst High Intensity Objects (%) [3]: 15%
- Population Membrane Permeable-Phenotype (%) [3]: 5%
- Population Mitochondria Different-Phenotype (%) [3]: 90%
- Population Mitotic Cells (%) [3]: 32%
- Population Normal (%) [3]: 84%
- Population Pyknosed Nuclei (%) [3]: 57%
- Population Tubulin-Different-Phenotype (%) [3]: 98%
- Total Cell Count [3]: 214
- Population Apoptotic (%) [4]: 50%
- Population Fragmented Nuclei (%) [4]: 4%
- Population Healthy Nuclei (%) [4]: 40%
- Population Hoechst High Intensity Objects (%) [4]: 5%
- Population Membrane Permeable-Phenotype (%) [4]: 19%
- Population Mitochondria Different-Phenotype (%) [4]: 57%
- Population Mitotic Cells (%) [4]: 50%
- Population Normal (%) [4]: 94%
- Population Pyknosed Nuclei (%) [4]: 55%
- Population Tubulin-Different-Phenotype (%) [4]: 93%
- Total Cell Count [4]: 157
- Population Apoptotic (%) [5]: 55%
- Population Fragmented Nuclei (%) [5]: 11%
- Population Healthy Nuclei (%) [5]: 48%
- Population Hoechst High Intensity Objects (%) [5]: 18%
- Population Membrane Permeable-Phenotype (%) [5]: 3%
- Population Mitochondria Different-Phenotype (%) [5]: 85%
- Population Mitotic Cells (%) [5]: 44%
- Population Normal (%) [5]: 81%
- Population Pyknosed Nuclei (%) [5]: 40%
- Population Tubulin-Different-Phenotype (%) [5]: 86%
- Total Cell Count [5]: 212
- Population Apoptotic (%) [6]: 24%
- Population Fragmented Nuclei (%) [6]: 4%
- Population Healthy Nuclei (%) [6]: 56%
- Population Hoechst High Intensity Objects (%) [6]: 3%
- Population Membrane Permeable-Phenotype (%) [6]: 7%
- Population Mitochondria Different-Phenotype (%) [6]: 57%
- Population Mitotic Cells (%) [6]: 75%
- Population Normal (%) [6]: 96%
- Population Pyknosed Nuclei (%) [6]: 38%
- Population Tubulin-Different-Phenotype (%) [6]: 71%
- Total Cell Count [6]: 295
- Population Apoptotic (%) [7]: 88%
- Population Fragmented Nuclei (%) [7]: 15%
- Population Healthy Nuclei (%) [7]: 27%
- Population Hoechst High Intensity Objects (%) [7]: 12%
- Population Membrane Permeable-Phenotype (%) [7]: 5%
- Population Mitochondria Different-Phenotype (%) [7]: 100%
- Population Mitotic Cells (%) [7]: 11%
- Population Normal (%) [7]: 87%
- Population Pyknosed Nuclei (%) [7]: 56%
- Population Tubulin-Different-Phenotype (%) [7]: 98%
- Total Cell Count [7]: 230
- Population Apoptotic (%) [8]: 83%
- Population Fragmented Nuclei (%) [8]: 7%
- Population Healthy Nuclei (%) [8]: 35%
- Population Hoechst High Intensity Objects (%) [8]: 4%
- Population Membrane Permeable-Phenotype (%) [8]: 10%
- Population Mitochondria Different-Phenotype (%) [8]: 81%
- Population Mitotic Cells (%) [8]: 16%
- Population Normal (%) [8]: 95%
- Population Pyknosed Nuclei (%) [8]: 57%
- Population Tubulin-Different-Phenotype (%) [8]: 96%
- Total Cell Count [8]: 162
- Population Apoptotic (%) [9]: 55%
- Population Fragmented Nuclei (%) [9]: 14%
- Population Healthy Nuclei (%) [9]: 56%
- Population Hoechst High Intensity Objects (%) [9]: 19%
- Population Membrane Permeable-Phenotype (%) [9]: 2%
- Population Mitochondria Different-Phenotype (%) [9]: 66%
- Population Mitotic Cells (%) [9]: 44%
- Population Normal (%) [9]: 80%
- Population Pyknosed Nuclei (%) [9]: 29%
- Population Tubulin-Different-Phenotype (%) [9]: 74%
- Total Cell Count [9]: 246
- Population Apoptotic (%) [10]: 31%
- Population Fragmented Nuclei (%) [10]: 4%
- Population Healthy Nuclei (%) [10]: 75%
- Population Hoechst High Intensity Objects (%) [10]: 1%
- Population Membrane Permeable-Phenotype (%) [10]: 8%
- Population Mitochondria Different-Phenotype (%) [10]: 20%
- Population Mitotic Cells (%) [10]: 68%
- Population Normal (%) [10]: 98%
- Population Pyknosed Nuclei (%) [10]: 19%
- Population Tubulin-Different-Phenotype (%) [10]: 54%
- Total Cell Count [10]: 469
- Population Apoptotic (%) [11]: 92%
- Population Fragmented Nuclei (%) [11]: 17%
- Population Healthy Nuclei (%) [11]: 30%
- Population Hoechst High Intensity Objects (%) [11]: 15%
- Population Membrane Permeable-Phenotype (%) [11]: 5%
- Population Mitochondria Different-Phenotype (%) [11]: 100%
- Population Mitotic Cells (%) [11]: 7%
- Population Normal (%) [11]: 84%
- Population Pyknosed Nuclei (%) [11]: 52%
- Population Tubulin-Different-Phenotype (%) [11]: 96%
- Total Cell Count [11]: 223
- Population Fragmented Nuclei (%) [12]: 4%
- Population Healthy Nuclei (%) [12]: 54%
- Population Hoechst High Intensity Objects (%) [12]: 3%
- Population Membrane Permeable-Phenotype (%) [12]: 9%
- Population Mitochondria Different-Phenotype (%) [12]: 68%
- Population Normal (%) [12]: 96%
- Population Pyknosed Nuclei (%) [12]: 41%
- Total Cell Count [12]: 178
